Bioassay records from PubChem BioAssay.
Pf Dd2 inh = inhibitors of Plasmodium falciparum Dd2 growth; P. falciparum Dd2 growth, SYBR Green, 72 h; stronger effect = lower value; AID 1159554; 94,000 tested, 2.3% active; activity change, % at 10 µM; in the data active means activity change below about -80%; inconclusive means no clear call, values can overlap the other calls
KDM4C inh = KDM4C (human) demethylase inhibition. GST-KDM4C 2-372, H3K9me3 peptide, LANCE TR-FRET. inhibition, % at 12.5 µM. 96,000 tested, 0.15% active;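 active means mean replicate inhibition above about 25%, with at least 55% of replicates also reaching it, limit read from the data, passing the limit was not always enough; inconclusive means only one of those two conditions met; inactive means neither condition met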
Target sequence (Q9H3R0 2-372 limits assumed): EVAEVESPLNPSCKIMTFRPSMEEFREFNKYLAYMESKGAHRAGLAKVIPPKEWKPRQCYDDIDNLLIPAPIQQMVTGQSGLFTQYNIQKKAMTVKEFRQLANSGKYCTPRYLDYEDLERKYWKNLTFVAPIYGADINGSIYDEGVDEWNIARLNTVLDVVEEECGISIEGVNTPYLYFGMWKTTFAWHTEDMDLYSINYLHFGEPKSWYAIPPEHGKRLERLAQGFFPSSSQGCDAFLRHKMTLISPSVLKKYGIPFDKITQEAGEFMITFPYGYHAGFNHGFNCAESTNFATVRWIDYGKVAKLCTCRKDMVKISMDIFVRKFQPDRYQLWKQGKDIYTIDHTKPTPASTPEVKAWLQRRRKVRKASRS
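Material: GST-tagged GASC-1 (JMJD2C) catalytic fragment, aa 2-372. Input: enzyme final amount 10 nM. Medium: HEPES buffer, pH 7.5, plus ascorbate. Reagent: H3K9me3 peptide substrate, Fe(II), 2-oxoglutarate. Doses: single dose. Times: reaction 30 min RT, detection step 1 h RT. Measured by: LANCE TR-FRET. Evaluation: Fall in 671/618 emission ratio as inhibition.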
IDH1 mut inh = IDH1 R132H (human) inhibition. IDH1 R132H reductase, diaphorase/resazurin fluorescence, 60 min. inhibition, % at 10 µM. 70,000 tested, 0.18% active; in the data active means inhibition above about 34%; inconclusive means no clear call, values can overlap the other calls; inactive means below about 11%;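 further: 0% = DMSO and 100% = no enzyme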
T cruzi growth-1 = T. cruzi proliferation inhibition; T. cruzi beta-gal in NIH3T3, GalScreen luminescence, 90 h; inhibition, % at 8.34 µM; 77,000 tested, 5.9% active; AID 624255;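 active means mean inhibition above about 93%, with at least 55% of replicates each passing it, limit read from the data, passing the limit was not always enough; inconclusive means only one of those two conditions holds; inactive means neither condition holds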
T cruzi growth-2 = Trypanosoma cruzi proliferation inhibition. shares compounds with T cruzi growth-1. T. cruzi beta-gal in NIH3T3, GalScreen luminescence, 90 h. inhibition, % at 8.35 µM. 5,600 tested, 72% active;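 active means mean replicate inhibition above about 95% and at least 55% of replicates individually reaching it, limit read from the data; inconclusive means only one of the two criteria is met; inactive means neither criterion is met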
T cruzi growth-3 = inhibitors of T. cruzi proliferation; shares compounds with T cruzi growth-1; T. cruzi beta-gal in NIH3T3, GalScreen luminescence, 90 h; inhibition, % at 2.09 µM; 5,600 tested, 21% active; AID 651740;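 active means mean inhibition above about 95%, with at least 55% of replicates also reaching it, limit read from the data; inconclusive means meets just one of the two conditions; inactive means meets neither condition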;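 further: plate controls were neutral control median for no effect and positive control median for full effect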
3T3 cytotox = kills mouse NIH/3T3 fibroblasts; shares compounds with T cruzi growth-1; NIH/3T3 viability, CellTiter-Glo ATP luminescence, 90 h; cytotoxicity (signal decrease), % at 8.35 µM; 5,600 tested, 14% active;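 active means mean signal decrease across replicates above about 35% based on untreated-well scatter, with enough replicates individually passing, limit read from the data; inconclusive means no rule stated though some were filed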;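 further: 0% = median of neutral control wells and 100% = median of positive control wells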
3T3 cytotox 2 = NIH/3T3 (mouse) viability loss; shares compounds with T cruzi growth-1; NIH/3T3 viability, CellTiter-Glo ATP luminescence, 90 h; inhibition, % at 24.9 µM; 5,600 tested, 56% active; AID 651744;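 active means mean loss of cell viability signal at or above a set limit, and enough replicates individually reaching it; inconclusive means meets only the mean limit or only the replicate share; inactive means meets neither condition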;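 further: 0% = median of neutral control wells and 100% = median of positive control wells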
* hit, by the source's call; u = inconclusive; x = no result shown. Hits are enriched below; roughly 5.9% of the tested compounds scored in any of these assays.

SMILES | Pf Dd2 inh | KDM4C inh | IDH1 mut inh | T cruzi growth-1 | T cruzi growth-2 | T cruzi growth-3 | 3T3 cytotox | 3T3 cytotox 2
C[C@H](CO)N1C[C@H](C)[C@@H](CN(C)Cc2ccc(-c3ccccc3)cc2)Oc2ccc(NS(=O)(=O)c3ccc(Cl)cc3)cc2C1=O | 7 | 0 | x | 96 | x | x | x | x
O=C(C[C@@H]1CC[C@@H]2[C@H](COC[C@H](O)CN2C(=O)c2ccc(F)cc2)O1)N1CCOCC1 | 5 | -4 | x | -8 | x | x | x | x
C[C@@H]1CCCCO[C@H](CN(C)Cc2ccc(C(F)(F)F)cc2)[C@H](C)CN([C@H](C)CO)C(=O)c2cc(NC(=O)Nc3cccc4ccccc34)ccc2O1 | -68 | -9 | 1 | u | 105* | 117* | 13 | 10
O=C(C1CCOCC1)N1CC(=O)N2[C@H](CO)[C@@H](c3ccc(C#CC4CCCCC4)cc3)[C@@H]2C1 | -29 | 0 | x | x | x | x | x | x
C[C@@H]1CN([C@@H](C)CO)C(=O)c2cc(NC(=O)Nc3ccc(F)cc3)ccc2O[C@@H]1CN(C)Cc1ccc(-c2ccccc2)cc1 | -2 | -2 | -1 | 94* | 96* | 87 | 57* | 102*
O=C(C1CCCC1)N1CCCCN2[C@H](C1)[C@H](c1ccc(C#CC3CC3)cc1)[C@@H]2CO | 12 | x | x | 114* | 99* | 53 | 8 | 21
O=C(NC[C@@H]1CC[C@H]2[C@H](CN2C(=O)Cc2ccncc2)O1)C1CCOCC1 | 36 | x | x | x | x | x | x | x
C[C@@H]1CN([C@@H](C)CO)C(=O)c2cc(NC(=O)Cc3ccccc3)ccc2O[C@H]1CN(C)CC1CCCCC1 | -7 | 1 | x | u | 65 | 6 | -16 | 2
CC(C)CC#Cc1ccc2c(c1)O[C@@H](CN(C)CC1CCCC1)[C@H](C)CN([C@@H](C)CO)S2(=O)=O | -70 | 1 | x | x | x | x | x | x
C[C@@H]1CCCCO[C@H](CN(C)C(=O)Nc2ccccc2)[C@H](C)CN([C@H](C)CO)C(=O)c2cc(NC(=O)Nc3ccc(F)cc3)ccc2O1 | -85* | -2 | x | 102* | 104* | 108* | -5 | -26
C[C@@H]1CCCCO[C@@H](CN(C)Cc2ccc(Cl)c(Cl)c2)[C@H](C)CN([C@@H](C)CO)C(=O)c2cc(NC(=O)Nc3ccccc3)ccc2O1 | -72 | -1 | -13 | 70 | x | x | x | x
C[C@@H]1CN([C@@H](C)CO)C(=O)c2cc(NC(=O)CCC(F)(F)F)ccc2O[C@@H]1CN(C)C(=O)Nc1ccc(F)cc1 | 10 | -1 | -9 | 18 | x | x | x | x
C[C@@H]1CN([C@@H](C)CO)C(=O)c2cccc(NC(=O)c3ccc(-c4nccs4)cc3)c2O[C@H]1CN(C)CC1CCCCC1 | -70 | 0 | 2 | 99* | 117* | 74 | 7 | 15
O=S(=O)(c1ccc(F)cc1)N1CCCCN2[C@H](C1)[C@H](c1ccc(-c3ccccc3F)cc1)[C@@H]2CO | 1 | x | x | 108* | 105* | 105* | 31 | 102*
Cc1ccc(S(=O)(=O)N(C)C[C@@H]2Oc3cc(C#Cc4ccccc4)ccc3S(=O)(=O)N([C@@H](C)CO)C[C@@H]2C)cc1 | -39 | -1 | 0 | x | x | x | x | x
C[C@H]1CN([C@@H](C)CO)S(=O)(=O)c2ccc(C3=CCCCC3)cc2O[C@H]1CN(C)Cc1ccncc1 | -69 | 4 | x | 114* | 94 | 89 | 51* | 66*
C[C@@H]1CCCCO[C@H](CN(C)C(=O)Nc2ccc3c(c2)OCO3)[C@H](C)CN([C@@H](C)CO)C(=O)c2cc(NC(=O)Cc3ccccc3)ccc2O1 | -74 | 13 | 16 | u | u | 45 | -14 | -18
C[C@@H]1CCCCO[C@H](CN(C)Cc2ccc(Cl)c(Cl)c2)[C@@H](C)CN([C@H](C)CO)C(=O)c2cc(NC(=O)Nc3ccc4c(c3)OCO4)ccc2O1 | 8 | 1 | x | 103* | 107* | 105* | 25 | 13
O=C(C[C@@H]1CC[C@@H]2[C@H](COC[C@@H](O)CN2C(=O)Nc2ccc(Cl)c(Cl)c2)O1)NCc1ccccc1 | 5 | 0 | x | 60 | x | x | x | x
COc1cccc(-c2ccc([C@@H]3[C@@H](CO)N4CCCCN(CC5CCOCC5)C[C@@H]34)cc2)c1 | -10 | x | x | 98* | 99* | 39 | 18 | 54*
COc1ccc(CN(C)C[C@@H]2Oc3ccc(NC(=O)Cc4cn(C)c5ccccc45)cc3C(=O)N([C@H](C)CO)C[C@H]2C)cc1 | 13 | 0 | -31 | 33 | x | x | x | x
C[C@@H]1CN([C@H](C)CO)C(=O)c2cc(/C=C/c3ccccc3)cnc2O[C@H]1CN(C)Cc1ccccc1 | -38 | 1 | 0 | 114* | 113* | 98* | 13 | 105*
COc1cccc(S(=O)(=O)Nc2ccc3c(c2)OC[C@@H](C)N(Cc2ccccc2F)C[C@H](C)[C@@H](OC)CN(C)C3=O)c1 | -18 | 2 | 0 | u | x | x | x | x
COc1ccc(NC(=O)Nc2ccc3c(c2)C(=O)N([C@@H](C)CO)C[C@H](C)[C@@H](CN(C)S(=O)(=O)c2ccc(C)cc2)OCCCC[C@H](C)O3)cc1 | -70 | 6 | 5 | 102* | 105* | 34 | -3 | 4
C[C@H](CO)N1C[C@H](C)[C@H](CN(C)C(=O)Cc2ccccn2)Oc2cc(C#Cc3ccccc3)ccc2S1(=O)=O | -85* | -1 | 2 | 104* | 101* | 27 | 28 | 25
SMILES | Pf Dd2 inh | KDM4C inh | IDH1 mut inh | T cruzi growth-1 | T cruzi growth-2 | T cruzi growth-3 | 3T3 cytotox | 3T3 cytotox 2
C[C@@H]1CN([C@H](C)CO)S(=O)(=O)c2ccc(C#Cc3ccc(F)cc3)cc2O[C@@H]1CN(C)S(=O)(=O)c1ccc(F)cc1 | -63 | 1 | 0 | u | u | 112* | 12 | 71*
CCC(=O)N1CCCCN2[C@H](C1)[C@H](c1ccc(C#Cc3ccccc3F)cc1)[C@@H]2CO | -19 | -1 | x | u | 74 | 29 | 40* | 95*
C[C@H]1CN([C@@H](C)CO)S(=O)(=O)c2ccc(C#CCN(C)C)cc2O[C@@H]1CN(C)S(=O)(=O)c1cccc(F)c1 | -45 | 3 | 0 | x | x | x | x | x
C[C@@H]1CN([C@@H](C)CO)S(=O)(=O)c2ccc(C#CC3(O)CCCC3)cc2O[C@@H]1CN(C)C(=O)Cc1cccnc1 | 5 | 0 | x | 10 | x | x | x | x
COc1ccccc1-c1ccc([C@H]2[C@@H](CO)N3CCCCN(C(=O)NC4CCCC4)C[C@@H]23)cc1 | 25 | 0 | x | 100* | 109* | 81 | -11 | 34*
COc1ccccc1NC(=O)N1CCCCN2[C@H](CO)[C@@H](c3ccc(C#CC4CCCC4)cc3)[C@@H]2C1 | -15 | -1 | x | 102* | 98* | 68 | 26 | 105*
CCN1[C@H](C(=O)NC2CCC2)[C@@H](CO)[C@@H]2Cn3c(ccc(-c4ccccc4F)c3=O)[C@@H]21 | 1 | u | x | 30 | x | x | x | x
C[C@H]1CN([C@@H](C)CO)C(=O)CCCn2nncc2CO[C@@H]1CN(C)Cc1ccc(C(=O)O)cc1 | x | 3 | 3 | x | x | x | x | x
